This passage reports Ki results from BindingDB's records for doi:10.1016/j.ejmech.2019.111611 (The University of Queensland, 2019).

For orientation: Ki means a measure of affinity in units of concentration, obtained from inhibition or displacement. A low value points to a stronger hold on the target.

This experiment addresses T1, Fe(3+)-Zn(2+) purple acid phosphatase (Phaseolus vulgaris, UniProt P80366).
T1 sequence (P80366 whole entry): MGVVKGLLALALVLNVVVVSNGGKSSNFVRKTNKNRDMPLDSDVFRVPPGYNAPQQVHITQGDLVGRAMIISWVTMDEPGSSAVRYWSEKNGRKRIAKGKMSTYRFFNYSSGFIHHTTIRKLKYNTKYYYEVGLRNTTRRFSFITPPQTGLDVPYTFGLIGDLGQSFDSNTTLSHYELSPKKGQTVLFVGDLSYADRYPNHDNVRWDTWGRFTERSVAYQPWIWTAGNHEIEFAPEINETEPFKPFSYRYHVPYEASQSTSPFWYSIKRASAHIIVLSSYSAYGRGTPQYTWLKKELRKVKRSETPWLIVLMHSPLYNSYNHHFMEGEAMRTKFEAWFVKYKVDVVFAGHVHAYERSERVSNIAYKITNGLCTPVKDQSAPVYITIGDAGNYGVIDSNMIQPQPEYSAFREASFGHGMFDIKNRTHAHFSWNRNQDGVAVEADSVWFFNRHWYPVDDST
Briefly: Competitive inhibition of red kidney bean PAP using varying levels of pNPP as substrate measured at pH 6.2 by UV-vis spectrophotometric analysis. The gist of the method: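 Red kidney bean PAP (rkbPAP), purified, at 8.4 nM. p-NPP 1–15 mM in 0.1 M MES pH 6.2 with 25% DMSO, 25 °C. p-Nitrophenol formation followed at 405 nm (Δε 1834.4 mol−1 L cm−1). Inhibitor concentration varied; competitive constant Kic from non-linear regression using a general inhibition equation.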

The molecule `CCCCCCCCCCCCCCOC(c1cccc2ccccc12)P(=O)(O)O` (stereo unspecified) showed a Ki of 200 nM.

As to `CCCCCCCCCCCCCCCCCCOC(c1cccc2ccccc12)P(=O)(O)O` (stereo unspecified), the Ki came out at 500 nM. Under `CCCCCCCCCCCCCCCCCCCCOC(c1cccc2ccccc12)P(=O)(O)O` (stereo unspecified) stands 800 nM. As to `CCCCCCCCCCCCOC(c1cccc2ccccc12)P(=O)(O)O` (stereo unspecified), the Ki was found to be 4500 nM. Under `CCCCCCCCCCCCCCCCCCCCCCOC(c1cccc2ccccc12)P(=O)(O)O` (stereo unspecified) stands 14000 nM; under `CCCCCCCCCCCCCCCCOC(c1cccc2ccccc12)P(=O)(O)O` (stereo unspecified), 400 nM.
